The values that follow come from ChEMBL document CHEMBL3779771, “Chiral Dihydrobenzofuran Acids Show Potent Retinoid X Receptor-Nuclear Receptor Related 1 Protein Dimer Activation” (J Med Chem, 2016).

Assay [1] addresses T1, Retinoic acid receptor RXR-alpha (Homo sapiens) (UniProt P19793).
T1 sequence (whole entry): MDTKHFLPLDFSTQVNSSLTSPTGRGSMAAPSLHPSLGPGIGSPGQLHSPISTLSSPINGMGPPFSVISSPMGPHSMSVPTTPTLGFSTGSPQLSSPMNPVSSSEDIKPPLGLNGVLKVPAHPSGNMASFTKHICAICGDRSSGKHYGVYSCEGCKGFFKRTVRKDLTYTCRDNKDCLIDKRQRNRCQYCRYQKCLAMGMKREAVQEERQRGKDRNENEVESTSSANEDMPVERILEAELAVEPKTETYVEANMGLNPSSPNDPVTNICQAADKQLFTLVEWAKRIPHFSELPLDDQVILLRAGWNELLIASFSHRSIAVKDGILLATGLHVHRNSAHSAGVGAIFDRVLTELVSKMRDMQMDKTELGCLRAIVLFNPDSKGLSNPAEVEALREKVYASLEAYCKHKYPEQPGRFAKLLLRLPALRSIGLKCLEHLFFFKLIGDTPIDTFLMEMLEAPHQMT
In words: (§1) Agonist activity at histidine-tagged ligand binding domain of human RXRalpha expressed in Escherichia coli BL21 (DE3) by luciferase reporter gene assay.

For assay [2], the target named is T2, Nuclear receptor subfamily 4 group A member 2/Retinoic acid receptor RXR-alpha (Homo sapiens, UniProt P19793+P43354). In words: Agonist activity at Renilla luciferase/GFP2-tagged RXRalpha/Nurr1 (unknown origin) expressed in HEK293T cells by BRET2 assay. In kind it is cell-based, HEK-293T.
T2 sequence (P43354 whole entry, one chain of several): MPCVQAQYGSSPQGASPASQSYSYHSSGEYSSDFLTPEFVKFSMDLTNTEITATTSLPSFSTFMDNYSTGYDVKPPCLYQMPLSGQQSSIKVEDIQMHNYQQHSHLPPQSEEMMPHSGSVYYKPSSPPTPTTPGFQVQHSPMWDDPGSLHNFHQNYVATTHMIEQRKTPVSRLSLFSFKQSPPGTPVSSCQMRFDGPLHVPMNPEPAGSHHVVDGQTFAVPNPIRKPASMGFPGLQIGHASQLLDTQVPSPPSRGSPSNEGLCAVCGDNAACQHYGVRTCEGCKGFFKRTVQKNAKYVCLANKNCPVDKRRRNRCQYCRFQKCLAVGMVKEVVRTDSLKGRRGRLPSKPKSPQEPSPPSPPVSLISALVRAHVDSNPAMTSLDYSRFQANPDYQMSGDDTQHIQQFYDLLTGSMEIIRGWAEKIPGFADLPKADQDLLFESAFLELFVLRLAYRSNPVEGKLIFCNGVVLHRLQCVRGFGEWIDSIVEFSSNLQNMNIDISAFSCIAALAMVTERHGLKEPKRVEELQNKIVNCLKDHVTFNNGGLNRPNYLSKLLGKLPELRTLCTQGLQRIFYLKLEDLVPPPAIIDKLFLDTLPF
In assay [3] the target is T2, Nuclear receptor subfamily 4 group A member 2/Retinoic acid receptor RXR-alpha. In words: Agonist activity at Renilla luciferase/GFP2-tagged RXRalpha/Nurr1 (unknown origin) expressed in HEK293T cells by BRET2 assay relative to bexarotene. It is filed as cell-based. The following applies: HEK-293T. In short, it runs like this: (§2)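 BRET2 assay with RXR and Nurr1 receptors tagged with GFP and Renilla luciferase, run in whole cells. Potency is given as pEC50, the negative log of molar EC50. Agonist efficacy is expressed relative to bexarotene, set at 100%. Values are mean ± SD of at least three independent experiments.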
Background: Bioluminescence resonance energy transfer reports proximity on the nanometre scale.

Assay [4] concerns the target T1, Retinoic acid receptor RXR-alpha (Homo sapiens). Nature of the assay: Agonist activity at Renilla luciferase/GFP2-tagged RXRalpha homodimer (unknown origin) expressed in HEK293T cells by BRET2 assay relative to bexarotene. It is filed as cell-based. The following applies: HEK-293T. The essentials:
as §2

For assay [5], the target named is T3, Retinoic acid receptor RXR-alpha (Homo sapiens, UniProt P19793).
T3 sequence (P19793 whole entry): T1 sequence (whole entry)
Described as §1.

For assay [6], the target named is T1, Retinoic acid receptor RXR-alpha (Homo sapiens). Nature of the assay: Agonist activity at histidine-tagged ligand binding domain of human RXRalpha expressed in Escherichia coli BL21 (DE3) by luciferase reporter gene assay relative to bexarotene. Background: In a reporter assay the amount or activity of a reporter protein is the signal.
Assay [7] concerns the target T4, Estrogen receptor (Homo sapiens) (UniProt P03372).
T4 sequence (whole entry): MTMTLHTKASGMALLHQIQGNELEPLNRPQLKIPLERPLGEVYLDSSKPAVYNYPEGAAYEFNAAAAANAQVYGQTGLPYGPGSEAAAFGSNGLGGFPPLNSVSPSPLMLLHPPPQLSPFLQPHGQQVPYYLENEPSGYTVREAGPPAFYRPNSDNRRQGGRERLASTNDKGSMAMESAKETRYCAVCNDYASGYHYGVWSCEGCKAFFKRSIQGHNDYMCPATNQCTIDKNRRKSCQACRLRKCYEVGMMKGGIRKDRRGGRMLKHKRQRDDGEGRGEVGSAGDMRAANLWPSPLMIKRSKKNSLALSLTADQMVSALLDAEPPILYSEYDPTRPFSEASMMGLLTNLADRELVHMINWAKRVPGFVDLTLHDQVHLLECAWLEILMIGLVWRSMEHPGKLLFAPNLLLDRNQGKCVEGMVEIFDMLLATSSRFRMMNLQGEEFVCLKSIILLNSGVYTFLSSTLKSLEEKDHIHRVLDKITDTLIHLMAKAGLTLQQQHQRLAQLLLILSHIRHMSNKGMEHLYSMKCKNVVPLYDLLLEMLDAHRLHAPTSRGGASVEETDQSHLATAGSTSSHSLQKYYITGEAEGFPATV
In words: Activation of estrogen receptor (unknown origin).

The target of assay [8] is Retinoic acid receptor (Homo sapiens) (UniProt P13631+P10826+P10276). Nature of the assay: Activation of RAR (unknown origin). In kind it is protein assay.
Chain of Retinoic acid receptor (Homo sapiens) (P10276 whole entry, looked up): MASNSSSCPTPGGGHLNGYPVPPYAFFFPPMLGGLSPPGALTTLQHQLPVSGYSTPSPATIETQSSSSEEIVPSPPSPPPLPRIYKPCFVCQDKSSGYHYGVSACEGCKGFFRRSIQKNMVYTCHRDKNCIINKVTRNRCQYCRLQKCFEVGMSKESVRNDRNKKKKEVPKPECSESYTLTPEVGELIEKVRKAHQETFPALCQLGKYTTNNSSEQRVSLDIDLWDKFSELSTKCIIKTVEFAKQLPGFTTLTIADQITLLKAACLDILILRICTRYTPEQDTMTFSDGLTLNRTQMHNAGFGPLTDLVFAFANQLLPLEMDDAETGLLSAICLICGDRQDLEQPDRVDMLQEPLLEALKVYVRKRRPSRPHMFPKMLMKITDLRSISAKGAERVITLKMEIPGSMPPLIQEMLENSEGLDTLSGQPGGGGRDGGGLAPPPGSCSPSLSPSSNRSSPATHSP
Chain of Retinoic acid receptor (Homo sapiens) (P10826 whole entry, looked up): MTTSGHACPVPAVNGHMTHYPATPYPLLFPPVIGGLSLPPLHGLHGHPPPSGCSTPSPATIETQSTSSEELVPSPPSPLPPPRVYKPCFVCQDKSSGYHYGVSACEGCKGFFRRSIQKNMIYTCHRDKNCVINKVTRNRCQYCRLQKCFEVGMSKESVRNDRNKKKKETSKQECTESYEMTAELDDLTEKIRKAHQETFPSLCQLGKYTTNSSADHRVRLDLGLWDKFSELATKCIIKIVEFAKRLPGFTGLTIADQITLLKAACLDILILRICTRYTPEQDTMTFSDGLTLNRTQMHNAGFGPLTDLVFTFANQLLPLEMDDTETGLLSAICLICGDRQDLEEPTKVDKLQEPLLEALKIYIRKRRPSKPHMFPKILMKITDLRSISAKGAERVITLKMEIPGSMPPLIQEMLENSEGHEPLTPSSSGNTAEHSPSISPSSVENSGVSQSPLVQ
Chain of Retinoic acid receptor (Homo sapiens) (P13631 whole entry, looked up): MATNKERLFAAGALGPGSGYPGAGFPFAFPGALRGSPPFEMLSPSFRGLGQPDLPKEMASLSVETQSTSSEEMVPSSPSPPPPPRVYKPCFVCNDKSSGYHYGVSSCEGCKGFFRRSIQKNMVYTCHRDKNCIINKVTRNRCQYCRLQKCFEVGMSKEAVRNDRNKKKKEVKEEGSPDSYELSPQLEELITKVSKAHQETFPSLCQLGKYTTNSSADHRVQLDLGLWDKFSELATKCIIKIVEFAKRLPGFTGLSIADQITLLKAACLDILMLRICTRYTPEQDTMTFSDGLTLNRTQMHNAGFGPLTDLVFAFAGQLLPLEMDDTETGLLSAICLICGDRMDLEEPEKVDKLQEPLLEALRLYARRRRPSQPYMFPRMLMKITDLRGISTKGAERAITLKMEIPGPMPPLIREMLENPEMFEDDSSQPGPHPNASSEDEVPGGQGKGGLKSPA
For assay [9], the target named is T3, Retinoic acid receptor RXR-alpha. In words: Agonist activity at Renilla luciferase/GFP2-tagged RXRalpha homodimer (unknown origin) expressed in HEK293T cells by BRET2 assay. It is filed as cell-based, HEK-293T.
The species named for a further assay is Homo sapiens. Nature of the assay: Selectivity ratio of EC50 for Renilla luciferase/GFP2-tagged RXRalpha homodimer (unknown origin) to EC50 for Renilla luciferase/GFP2-tagged RXRalpha/Nurr1 (unknown origin).

What is called EC50 is the concentration giving half of the maximal effect. Lower therefore signals a more potent agent.

Each structure is given as a SMILES string. Active and inactive are the calls of the source. The rule behind the calls is not given here. A value given as a limit tells only on which side of the number the result lay.

In the case of `CC1(C)CCC(C)(C)c2cc3c(cc21)O[C@H]1CCCCC[C@]31c1ccc(C(=O)O)cc1` (racemic), in assay [1], the pEC50 entry was “inactive”.
Consider `CC1(C)CCC(C)(C)c2cc3c(cc21)O[C@H]1CCCC[C@@]31c1ccc(C(=O)O)cc1`, for which the pEC50 result in [1] was “inactive”. For the same molecule, in assay [2], the EC50 was over 3160 nM. Besides, the Efficacy in [3] is 92%. Besides, in assay [4], the Efficacy entry was “inactive”.
The molecule `CC1(C)CCC(C)(C)c2cc3c(cc21)OC1CCCCC31c1ccc(C(=O)O)cc1` (racemic) had a concentration giving a half-maximal response (EC50) in assay [5] of 50.1 nM. The molecule further gave an Efficacy in [6] of 96%. Moreover, the result in assay [7] and in assay [8] was inactive.
As to `CC1(C)CCC(C)(C)c2cc3c(cc21)O[C@H]1CCC[C@@]31c1ccc(C(=O)O)cc1`, the EC50 in assay [5] is 1000 nM; in assay [2], 501 nM. Also, the Efficacy in [6] is 59%; in assay [3], 49%. Moreover, the Efficacy entry in assay [4] was “inactive”.
Take `CC1(C)CCC(C)(C)c2cc3c(cc21)OC1CCCCC31c1ccc(C(=O)O)c(F)c1` (racemic): in assay [5], the EC50 was 50.1 nM. The molecule further had an Efficacy in assay [6] of 88%. For the same molecule, the outcome in assay [7] and in [8] was inactive.
`CC1(C)CCC(C)(C)c2cc3c(cc21)OC1CCCC31c1ccc(C(=O)O)cc1` (racemic) showed an EC50 in [5] of 25.1 nM. In assay [6], this molecule returned an Efficacy of 65%. In addition, the outcome in assay [7] and in assay [8] was inactive.
In turn, `CC1(C)CCC(C)(C)c2cc3c(cc21)O[C@H]1CCCCC[C@@]31c1ccc(C(=O)O)cc1` (racemic) had an EC50 in [5] of 126 nM. Moreover, the Efficacy in assay [6] came out at 47%. Besides, the result in [7] and in [8] was inactive.
Take `CC1(C)CCC(C)(C)c2cc3c(cc21)O[C@@H]1CCC[C@]31c1ccc(C(=O)O)cc1`: the EC50 in assay [5] is 6.31 nM; in [2], 12.6 nM; in [9] it was 25.1 nM. The Efficacy in [6] came out at 119%; in [3], 111%; in assay [4], 85%. Also, the Ratio EC50 in the assay listed under Homo sapiens turned out to be 3.
As to `CC1(C)CCC(C)(C)c2cc3c(cc21)OC1CCCCC31c1ccc(O)cc1` (racemic), the pEC50 result in assay [1] is “inactive”.
As for `CC1(C)CCC(C)(C)c2cc3c(cc21)O[C@@H]1CCCC[C@]31c1ccc(C(=O)O)cc1`, the EC50 in assay [5] is 20 nM; in assay [2] it was 12.6 nM; in assay [9], 15.8 nM. Also, the Efficacy in assay [6] is 94%; in [3] it was 96%; in assay [4], 80%.
